Laboratory results from ChEMBL document CHEMBL4406821, “Novel dual inhibitors targeting CDK4 and VEGFR2 synergistically suppressed cancer progression and angiogenesis” (Eur J Med Chem, 2019).
Active and inactive are the calls of the source. The rule behind the calls is not given here.

What was measured:
HeLa [1] = experiment: Antiproliferative activity against human HeLa cells assessed as reduction in cell viability at 80 nM incubated for 48 hrs by EdU staining based laser scanning confocal microscopy; assay type: functional
In short: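 Cells, 5×10^4, were seeded in 24-well plates and treated for 48 h. They were then labeled using an EdU Apollo 488 imaging kit with Hoechst 33342 nuclear stain and imaged by laser scanning confocal microscopy. Percent EdU-positive cells = EdU-positive/Hoechst-stained × 100%.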

HeLa [2] = experiment: Inhibition of colony formation in human HeLa cells at 80 nM incubated for 5 days by crystal violet staining based light microscopy; assay type: functional, cell-based
In short: (§1)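 4 × 10^3 cells per well were cultured with graded concentrations for 5 days. Cells were then fixed with 20% methanol, stained with 0.5% crystal violet and photographed by light microscopy.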

SiHa = experiment: Induction of apoptosis in human SiHa cells assessed as decrease in Rb phosphorylation incubated for 48 hrs by Western blot analysis; assay type: functional, cell-based
In short: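 Cancer cells were exposed to graded concentrations for 48 h, washed three times in PBS and lysed in RIPA buffer. Immunoblots were probed with anti-Rb, anti-phospho-Rb, anti-Ki67 and anti-Bcl-2, each at 1:1000. β-actin served as loading control.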

[3] = biological target: Dual specificity protein kinase TTK (Homo sapiens) (UniProt P33981); experiment: Inhibition of recombinant human full length TTK at 1 uM using MBP as substrate incubated for 40 mins in presence of [gamma-33P]-ATP by scintillation counting method relative to control
Dual specificity protein kinase TTK (Homo sapiens), sequence (P33981 whole entry): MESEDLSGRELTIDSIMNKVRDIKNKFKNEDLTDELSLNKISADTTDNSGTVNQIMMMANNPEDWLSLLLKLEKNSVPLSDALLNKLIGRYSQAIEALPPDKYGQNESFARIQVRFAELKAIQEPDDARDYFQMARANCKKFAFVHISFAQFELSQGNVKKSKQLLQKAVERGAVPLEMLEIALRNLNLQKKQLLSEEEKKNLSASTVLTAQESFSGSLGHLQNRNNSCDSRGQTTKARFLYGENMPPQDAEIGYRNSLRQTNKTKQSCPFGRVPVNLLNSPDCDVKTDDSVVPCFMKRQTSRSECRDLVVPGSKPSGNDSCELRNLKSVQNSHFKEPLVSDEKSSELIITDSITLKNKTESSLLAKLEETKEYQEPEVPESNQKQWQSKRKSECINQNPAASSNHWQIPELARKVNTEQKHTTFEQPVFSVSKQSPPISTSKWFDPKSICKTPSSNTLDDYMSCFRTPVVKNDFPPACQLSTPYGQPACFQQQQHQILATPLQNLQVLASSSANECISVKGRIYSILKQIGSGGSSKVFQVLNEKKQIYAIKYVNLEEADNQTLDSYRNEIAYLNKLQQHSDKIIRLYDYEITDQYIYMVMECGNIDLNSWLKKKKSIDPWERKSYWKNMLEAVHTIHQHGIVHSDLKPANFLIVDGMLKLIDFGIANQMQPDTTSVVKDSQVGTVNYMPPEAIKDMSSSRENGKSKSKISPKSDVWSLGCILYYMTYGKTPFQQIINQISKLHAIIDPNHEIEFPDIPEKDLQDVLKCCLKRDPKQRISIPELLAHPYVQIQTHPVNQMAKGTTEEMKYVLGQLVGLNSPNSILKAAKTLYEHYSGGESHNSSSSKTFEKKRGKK

[4] = biological target: Tyrosine-protein kinase CSK (Homo sapiens) (UniProt P41240); experiment: Inhibition of recombinant full length human CSK at 1 uM using poly(Glu, Tyr) 4:1 as substrate incubated for 40 mins in presence of [gamma-33P]-ATP by scintillation counting method relative to control
Tyrosine-protein kinase CSK (Homo sapiens), sequence (P41240 2-450 limits assumed): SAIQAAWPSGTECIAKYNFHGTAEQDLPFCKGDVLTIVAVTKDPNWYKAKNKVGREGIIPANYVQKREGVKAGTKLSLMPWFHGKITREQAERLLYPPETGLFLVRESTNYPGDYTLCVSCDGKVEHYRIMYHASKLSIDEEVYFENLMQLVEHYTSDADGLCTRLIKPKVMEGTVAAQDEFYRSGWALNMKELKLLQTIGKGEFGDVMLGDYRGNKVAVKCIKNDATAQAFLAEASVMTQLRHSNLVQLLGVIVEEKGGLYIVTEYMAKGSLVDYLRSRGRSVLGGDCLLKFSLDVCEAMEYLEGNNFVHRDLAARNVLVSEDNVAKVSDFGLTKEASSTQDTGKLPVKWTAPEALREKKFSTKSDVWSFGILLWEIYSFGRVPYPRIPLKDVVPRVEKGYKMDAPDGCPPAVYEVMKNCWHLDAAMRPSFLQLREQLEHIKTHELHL
In short: (§2)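 Tested at a single 1 uM in an outsourced commercial kinase-profiling panel, read as percent inhibition. Each value is the mean of two independent experiments.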

[5] = biological target: Serine/threonine-protein kinase haspin (Homo sapiens) (UniProt Q8TF76); experiment: Inhibition of recombinant human Haspin (471 to end residues) at 1 uM using RARTLSFAEPG as substrate incubated for 40 mins in presence of [gamma-33P]-ATP by scintillation counting method relative to control
MDA-MB-231 [6] = experiment: Induction of apoptosis in human MDA-MB-231 cells assessed as increase in late apoptotic cells at 20 to 40 nM incubated for 48 hrs by annexin V FITC and propidium iodide staining based flow cytometry; assay type: functional, cell-based
In short: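 Annexin V-FITC/PI double staining with flow-cytometric readout. MDA-MB-231, T-47D, SiHa and HeLa cells were treated with graded concentrations for 48 h. MDA-MB-231 and T-47D were grown in DMEM and SiHa in 1640 medium, each with 10% FBS and 1% penicillin/streptomycin at 37°C under 5% CO2. Early- and late-stage apoptotic fractions were scored.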

[7] = biological target: Receptor-interacting serine/threonine-protein kinase 1 (Homo sapiens) (UniProt Q13546); experiment: Inhibition of recombinant human RIPK1 (8 to 322 residues) at 1 uM using myelin basic protein as substrate incubated for 40 mins in presence of [gamma-33P]-ATP by scintillation counting method relative to control
Receptor-interacting serine/threonine-protein kinase 1 (Homo sapiens), sequence (Q13546 whole entry, the tested form may be a part): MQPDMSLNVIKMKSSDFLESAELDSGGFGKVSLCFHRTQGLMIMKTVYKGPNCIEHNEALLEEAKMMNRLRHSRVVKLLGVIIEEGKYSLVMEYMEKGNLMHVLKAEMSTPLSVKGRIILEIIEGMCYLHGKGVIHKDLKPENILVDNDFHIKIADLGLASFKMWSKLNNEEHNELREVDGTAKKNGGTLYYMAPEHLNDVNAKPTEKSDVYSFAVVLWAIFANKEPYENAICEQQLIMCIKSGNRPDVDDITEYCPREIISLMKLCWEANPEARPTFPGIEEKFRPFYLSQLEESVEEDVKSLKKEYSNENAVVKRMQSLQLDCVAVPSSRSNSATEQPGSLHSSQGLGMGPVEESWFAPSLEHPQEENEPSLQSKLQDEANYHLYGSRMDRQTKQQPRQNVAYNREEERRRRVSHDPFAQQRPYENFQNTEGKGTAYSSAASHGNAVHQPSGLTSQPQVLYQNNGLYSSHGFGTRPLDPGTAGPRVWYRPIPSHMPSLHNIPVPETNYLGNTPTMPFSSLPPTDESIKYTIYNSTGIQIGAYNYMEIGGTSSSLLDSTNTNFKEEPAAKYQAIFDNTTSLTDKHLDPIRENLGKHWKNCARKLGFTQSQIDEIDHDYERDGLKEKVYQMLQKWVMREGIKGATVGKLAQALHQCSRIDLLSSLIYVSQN

[8] = VRT (0 to t) in Sprague-Dawley rat at 10 mg/kg, po by HPLC-MS analysis; assay type: ADME, organism-based; conditions: in vivo
[9] = biological target: SRSF protein kinase 2 (Homo sapiens) (UniProt P78362); experiment: Inhibition of recombinant human SRPK2 (46 to end residues) at 1 uM using RSRSRSRSRSRSRSR as substrate incubated for 40 mins in presence of [gamma-33P]-ATP by scintillation counting method relative to control
[10] = biological target: Serine/threonine-protein kinase ULK3 (Homo sapiens) (UniProt Q6PHR2); experiment: Inhibition of recombinant human full length ULK3 at 1 uM using casein as substrate incubated for 40 mins in presence of [gamma-33P]-ATP by scintillation counting method relative to control
Serine/threonine-protein kinase ULK3 (Homo sapiens), sequence (Q6PHR2 whole entry): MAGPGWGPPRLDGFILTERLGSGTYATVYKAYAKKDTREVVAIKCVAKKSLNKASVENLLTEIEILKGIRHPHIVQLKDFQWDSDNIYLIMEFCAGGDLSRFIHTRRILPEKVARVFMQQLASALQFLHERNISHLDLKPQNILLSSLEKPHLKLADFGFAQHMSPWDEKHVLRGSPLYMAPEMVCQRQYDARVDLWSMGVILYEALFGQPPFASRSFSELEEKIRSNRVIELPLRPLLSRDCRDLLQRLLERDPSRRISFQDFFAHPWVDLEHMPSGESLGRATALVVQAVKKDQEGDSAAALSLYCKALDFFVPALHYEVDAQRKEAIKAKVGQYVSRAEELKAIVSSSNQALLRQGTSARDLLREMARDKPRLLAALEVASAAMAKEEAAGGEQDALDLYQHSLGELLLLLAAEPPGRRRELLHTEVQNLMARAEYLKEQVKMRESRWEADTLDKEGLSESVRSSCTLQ

[11] = biological target: RAC-alpha serine/threonine-protein kinase (Homo sapiens) (UniProt P31749); experiment: Inhibition of recombinant human PKBalpha at 1 uM using as CKRREILSRRPSYRK substrate incubated for 60 mins in presence of [gamma-33P]-ATP by scintillation counting method relative to control
RAC-alpha serine/threonine-protein kinase (Homo sapiens), sequence (P31749 whole entry): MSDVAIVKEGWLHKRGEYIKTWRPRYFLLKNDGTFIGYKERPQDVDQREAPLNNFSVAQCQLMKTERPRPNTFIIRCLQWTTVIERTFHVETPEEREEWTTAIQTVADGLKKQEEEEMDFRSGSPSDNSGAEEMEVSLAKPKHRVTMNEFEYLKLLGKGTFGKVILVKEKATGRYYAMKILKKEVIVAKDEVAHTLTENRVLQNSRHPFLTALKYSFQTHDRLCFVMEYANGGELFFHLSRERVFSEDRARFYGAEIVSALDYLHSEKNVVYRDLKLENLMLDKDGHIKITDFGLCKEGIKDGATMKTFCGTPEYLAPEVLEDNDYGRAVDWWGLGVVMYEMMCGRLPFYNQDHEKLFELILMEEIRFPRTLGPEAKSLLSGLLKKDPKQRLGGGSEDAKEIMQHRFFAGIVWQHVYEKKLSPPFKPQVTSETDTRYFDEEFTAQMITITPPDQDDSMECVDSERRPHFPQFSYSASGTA

[12] = biological target: Ribosomal protein S6 kinase alpha-4 (Homo sapiens) (UniProt O75676); experiment: Inhibition of recombinant human MSK2 (2 to end residues) at 1 uM using GRPRTSSFAEGKK as substrate incubated for 40 mins in presence of [gamma-33P]-ATP by scintillation counting method relative to control
Ribosomal protein S6 kinase alpha-4 (Homo sapiens), sequence (O75676 whole entry, looked up): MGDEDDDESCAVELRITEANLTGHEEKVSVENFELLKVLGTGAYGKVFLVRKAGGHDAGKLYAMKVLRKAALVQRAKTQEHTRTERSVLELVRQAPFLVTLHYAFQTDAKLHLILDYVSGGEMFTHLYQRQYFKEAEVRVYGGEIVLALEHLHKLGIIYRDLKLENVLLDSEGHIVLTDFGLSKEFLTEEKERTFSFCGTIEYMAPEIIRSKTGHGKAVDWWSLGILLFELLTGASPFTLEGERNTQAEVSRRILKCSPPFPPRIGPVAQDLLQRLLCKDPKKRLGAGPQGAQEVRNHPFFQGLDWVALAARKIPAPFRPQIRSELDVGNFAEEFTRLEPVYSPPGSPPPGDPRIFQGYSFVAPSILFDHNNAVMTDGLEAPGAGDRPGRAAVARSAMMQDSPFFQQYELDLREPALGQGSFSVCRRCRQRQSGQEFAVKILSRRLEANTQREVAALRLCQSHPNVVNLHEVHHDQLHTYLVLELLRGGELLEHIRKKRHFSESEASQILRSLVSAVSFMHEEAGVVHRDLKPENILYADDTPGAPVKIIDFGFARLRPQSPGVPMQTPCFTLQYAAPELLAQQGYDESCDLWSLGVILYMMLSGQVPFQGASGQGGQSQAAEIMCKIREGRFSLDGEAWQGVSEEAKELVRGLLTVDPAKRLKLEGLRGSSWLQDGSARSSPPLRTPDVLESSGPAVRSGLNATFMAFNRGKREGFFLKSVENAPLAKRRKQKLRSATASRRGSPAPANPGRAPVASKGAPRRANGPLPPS

[13] = biological target: Serine/threonine-protein kinase B-raf (Homo sapiens) (UniProt P15056); experiment: Inhibition of recombinant human B-Raf (416 to end residues) at 1 uM using myelin as substrate incubated for 40 mins in presence of [gamma-33P]-ATP by scintillation counting method relative to control
In short: (§3)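 Kinase panel profiling at 1 μM performed by Eurofins KinaseProfiler; percent inhibition reported as mean of two independent experiments.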

[14] = Cmax in Sprague-Dawley rat at 10 mg/kg, iv by HPLC-MS analysis; assay type: ADME, organism-based; design: dose 10 mg/kg, route intravenous; conditions: in vivo
In short: (§4)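 Rats fitted with jugular vein catheters for serial blood sampling. Compound dissolved in saline with 5% (v/v) DMSO and given as a single 10 mg/kg dose iv or po after an overnight fast, n = 5 per group. Plasma isolated at once and measured by HPLC with tandem MS detection. Parameters derived by noncompartmental fitting.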

[15] = test system: Serine/threonine-protein kinase Chk2 (Homo sapiens), O96017 [I157T]; experiment: Inhibition of recombinant human CHK2 I157T mutant (5 to end residues) at 1 uM using KKKVSRSGLYRSP as substrate incubated for 40 mins in presence of [gamma-33P]-ATP by scintillation counting method relative to control; in short: as §3
Serine/threonine-protein kinase Chk2 (Homo sapiens), O96017 [I157T], sequence (O96017 whole entry I157T): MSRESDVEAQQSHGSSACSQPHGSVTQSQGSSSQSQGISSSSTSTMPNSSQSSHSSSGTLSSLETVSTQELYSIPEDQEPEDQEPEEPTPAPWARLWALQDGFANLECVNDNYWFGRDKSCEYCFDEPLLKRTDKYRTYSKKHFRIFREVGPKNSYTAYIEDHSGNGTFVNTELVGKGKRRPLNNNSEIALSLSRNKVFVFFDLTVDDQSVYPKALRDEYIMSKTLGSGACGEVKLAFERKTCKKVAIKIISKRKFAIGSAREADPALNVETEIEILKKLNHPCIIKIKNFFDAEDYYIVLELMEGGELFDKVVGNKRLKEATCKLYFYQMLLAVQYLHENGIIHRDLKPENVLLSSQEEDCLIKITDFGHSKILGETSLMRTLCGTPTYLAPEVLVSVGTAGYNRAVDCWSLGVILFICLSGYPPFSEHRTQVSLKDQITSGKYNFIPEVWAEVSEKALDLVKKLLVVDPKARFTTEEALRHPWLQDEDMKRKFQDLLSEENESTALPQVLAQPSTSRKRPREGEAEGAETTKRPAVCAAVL

[16] = biological target: Protein kinase C eta type (Homo sapiens) (UniProt P24723); experiment: Inhibition of recombinant human full length PKCeta (2 to end residues) at 1 uM using ERMRPRKRQGSVRRRV as substrate incubated for 40 mins in presence of [gamma-33P]-ATP by scintillation counting method relative to control
Protein kinase C eta type (Homo sapiens), sequence (P24723 whole entry): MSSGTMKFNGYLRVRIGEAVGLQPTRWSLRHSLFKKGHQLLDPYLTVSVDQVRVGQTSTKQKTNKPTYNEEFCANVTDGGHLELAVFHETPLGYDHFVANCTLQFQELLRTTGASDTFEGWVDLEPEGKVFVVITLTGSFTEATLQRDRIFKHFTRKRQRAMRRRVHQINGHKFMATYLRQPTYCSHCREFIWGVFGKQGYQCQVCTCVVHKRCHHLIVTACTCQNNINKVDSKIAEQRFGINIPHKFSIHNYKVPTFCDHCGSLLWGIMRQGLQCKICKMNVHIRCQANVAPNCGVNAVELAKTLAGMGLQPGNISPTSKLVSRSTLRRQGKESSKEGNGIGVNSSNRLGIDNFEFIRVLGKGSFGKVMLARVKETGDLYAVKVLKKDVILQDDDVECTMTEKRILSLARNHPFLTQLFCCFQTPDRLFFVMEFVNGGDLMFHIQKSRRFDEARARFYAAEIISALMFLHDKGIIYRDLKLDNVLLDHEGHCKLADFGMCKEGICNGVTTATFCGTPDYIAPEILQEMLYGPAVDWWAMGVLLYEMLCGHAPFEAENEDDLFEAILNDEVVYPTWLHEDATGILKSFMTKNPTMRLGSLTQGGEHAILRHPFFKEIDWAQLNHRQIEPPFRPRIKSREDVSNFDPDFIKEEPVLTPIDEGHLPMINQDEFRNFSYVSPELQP

MDA-MB-231 [17] = experiment: Inhibition of colony formation in human MDA-MB-231 cells at 20 to 40 nM incubated for 5 days by crystal violet staining based light microscopy; assay type: functional, cell-based; in short: as §1
[18] = Half life in Sprague-Dawley rat at 10 mg/kg, iv by HPLC-MS analysis; assay type: ADME, organism-based; conditions: in vivo; in short: as §4
[19] = biological target: eIF-2-alpha kinase GCN2 (Homo sapiens) (UniProt Q9P2K8); experiment: Inhibition of recombinant full length human GCN2 at 1 uM using RSRSRSRSRSRSRSR as substrate incubated for 40 mins in presence of [gamma-33P]-ATP by scintillation counting method relative to control; in short: as §2
[20] = biological target: Serine/threonine-protein kinase ULK2 (Homo sapiens) (UniProt Q8IYT8); experiment: Inhibition of recombinant human ULK2 (1 to 306 residues) at 1 uM using as casein substrate incubated for 40 mins in presence of [gamma-33P]-ATP by scintillation counting method relative to control; in short: as §2

COc1cc2nccc(Oc3ccc(NC(=O)C4(C(=O)Nc5ccc(F)cc5)CC4)cc3)c2cc1OC [CABOZANTINIB]
inhibition (HeLa [1]): Active | inhibition (HeLa [2]): Active

Cc1ccc(NC(=O)C2(C(=O)Nc3ccc(Nc4ncc(F)c(-c5cc(F)c6nc(C)n(C(C)C)c6c5)n4)cc3)CC2)cc1
Activity (SiHa): Dose-dependent effect | inhibition [3]: 65% | inhibition [4]: 0% | inhibition [5]: 22% | Activity (MDA-MB-231 [6]): Active | inhibition [7]: 15% | VRT(t) [8]: 7 h | inhibition [9]: 17% | inhibition [10]: 37% | inhibition [11]: 36% | inhibition [12]: 78% | inhibition [13]: 32% | Cmax [14]: 7 µg/mL | inhibition [15]: 24% | inhibition [16]: 17% | inhibition (MDA-MB-231 [17]): Active | half-life [18]: 2 h | inhibition [19]: 0% | inhibition [20]: 0%
